# Assays:
# [1] = Displacement of [3H]DTG from sigma 2 receptor in rat liver membrane homogenates after 2 hrs by liquid scintillation counting; format: cell membranes
# Method in brief: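 Rat liver membranes (~300 μg protein) with ~5 nM [3H]DTG plus 1 μM (+)-pentazocine to mask σ1 sites, 2 h at room temperature. Compounds were diluted in pH 7.4 Tris-HCl/NaCl/EDTA buffer. Nonspecific binding taken with 10 μM haloperidol, then filtration and scintillation counting. IC50 from one-site regression. Ki by Cheng-Prusoff (Kd 30.73 nM), mean ± SEM.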
# [2] = molecular target: T1, Vesicular acetylcholine transporter (Torpedo californica, UniProt P81721); test: Displacement of [3H]vesamicol from VAChT in Torpedo californica cholinergic synaptic vesicles; set-up: species or system Tetronarce californica
# T1 sequence (P81721 whole entry): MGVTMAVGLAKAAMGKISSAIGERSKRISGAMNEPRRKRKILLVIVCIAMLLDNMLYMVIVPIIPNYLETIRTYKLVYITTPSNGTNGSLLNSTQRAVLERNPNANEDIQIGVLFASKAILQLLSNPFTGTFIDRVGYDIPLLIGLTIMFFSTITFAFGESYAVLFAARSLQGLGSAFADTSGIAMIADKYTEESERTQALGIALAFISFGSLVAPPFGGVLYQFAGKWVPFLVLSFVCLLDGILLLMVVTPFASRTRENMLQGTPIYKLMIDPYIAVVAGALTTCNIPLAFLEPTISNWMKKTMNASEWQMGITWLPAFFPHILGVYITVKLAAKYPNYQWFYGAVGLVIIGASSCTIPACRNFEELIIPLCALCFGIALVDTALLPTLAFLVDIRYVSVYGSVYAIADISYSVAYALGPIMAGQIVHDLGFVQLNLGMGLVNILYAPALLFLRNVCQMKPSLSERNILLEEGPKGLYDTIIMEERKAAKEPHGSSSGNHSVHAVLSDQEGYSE
# Method in brief: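 Compounds tested as hydrochlorides. Averaged data fit by regression to a rectangular hyperbola to give Ki. Each compound assayed independently at least two times; Ki reported as mean ± SEM from at least three experiments.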
# [3] = molecular target: Sigma non-opioid intracellular receptor 1 (Cavia porcellus, UniProt Q60492); test: Displacement of [3H](+)-pentazocine from sigma 1 receptor in guinea pig brain membrane homogenates after 90 mins by liquid scintillation counting; format: cell membranes
# Method in brief: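 Compounds dissolved in DMF, DMSO or ethanol, then diluted in 50 mM Tris-HCl, 150 mM NaCl, 100 mM EDTA, pH 7.4. Guinea pig brain membranes (~300 μg protein) with ~5 nM [3H](+)-pentazocine, 90 min at room temperature. Nonspecific binding taken with 10 μM haloperidol. Filtered and counted. IC50 from one-site nonlinear fit. Ki by Cheng-Prusoff (Kd 7.89 nM), mean ± SEM.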
# [4] = Selectivity ratio of for sigma 2 receptor in rat liver membrane homogenates to Ki for VAChT in Torpedo californica cholinergic synaptic vesicles; format: cell membranes
# Method in brief: (§1)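 Index calculated as Ki(σ1 or σ2)/Ki(VAChT). […] Averaged data were fit to a rectangular hyperbola, and each compound was assayed independently at least twice. σ Ki values come from the radioligand binding assays in guinea pig brain (σ1) and rat liver (σ2) membranes.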
# [5] = Selectivity ratio of Ki for sigma 1 receptor in guinea pig brain membrane homogenates to Ki for VAChT in Torpedo californica cholinergic synaptic vesicles; format: cell membranes; method in brief: as §1
# Sigma non-opioid intracellular receptor 1, sequence (Q60492 whole entry): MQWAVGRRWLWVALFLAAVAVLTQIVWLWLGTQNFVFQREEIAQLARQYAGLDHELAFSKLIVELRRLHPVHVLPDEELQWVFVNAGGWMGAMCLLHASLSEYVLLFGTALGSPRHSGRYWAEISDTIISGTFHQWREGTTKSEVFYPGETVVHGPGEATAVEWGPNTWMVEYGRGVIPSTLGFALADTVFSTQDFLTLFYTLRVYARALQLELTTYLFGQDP
SMILES,Ki [1] [nM],Ki [2] [nM],Ki [3] [nM],Ratio Ki [4],Ratio Ki [5]
Nc1cccc2c1C[C@@H](N1CCC(C(=O)c3ccc(F)cc3)CC1)[C@H](O)C2,> 1000,2.4,> 1000,,
O[C@@H]1CCCC[C@H]1N1CCC(c2ccccc2)CC1 [VESAMICOL],34.5,,,,
O=C(c1ccc(Br)s1)C1CCN([C@@H]2CCCC[C@H]2O)CC1,35.7,46.8,29.5,0.8,0.6
O=C(c1ccc(F)cc1)C1(c2ccccc2)CCN([C@@H]2Cc3ccccc3C[C@H]2O)CC1,,1.83,,,
Nc1cccc2c1C[C@@H](O)[C@H](N1CCC(C(=O)c3ccc(F)cc3)CC1)C2,353,7.6,497,46.4,65.4
Nc1cccc2c1C[C@@H](O)[C@H](N1CCC(C(=O)c3cccs3)CC1)C2,> 1000,134,> 1000,,
O=C(c1ccc(F)cc1)C1CCN([C@@H]2CCCC[C@H]2O)CC1,113,423,303,0.3,0.7
CCOC(=O)C1CCN([C@@H]2Cc3ccccc3C[C@H]2O)CC1 (relative stereo),> 1000,68.5,> 1000,,
O=C(c1ccccc1)C1(c2ccccc2)CCN([C@@H]2Cc3ccccc3C[C@H]2O)CC1 (relative stereo),,1.64,,,
Nc1cccc2c1C[C@@H](N1CCC(C(=O)c3ccc(Br)s3)CC1)[C@H](O)C2,> 1000,0.41,> 1000,,
Nc1cccc2c1C[C@@H](N1CCC(C(=O)c3ccc(Br)cc3)CC1)[C@H](O)C2,> 1000,0.53,395,> 1890,746
Nc1cccc2c1C[C@@H](N1CCC(C(=O)N3CCCCC3)CC1)[C@H](O)C2,,89.5,,,
O=C(Cc1ccccc1)C1(c2ccccc2)CCN([C@@H]2Cc3ccccc3C[C@H]2O)CC1 (relative stereo),,1.38,,,
O=C(c1cccs1)C1CCN([C@@H]2Cc3ccccc3C[C@H]2O)CC1 (relative stereo),,5,,,
O=C(C1CCN([C@@H]2Cc3ccccc3C[C@H]2O)CC1)N1CCC(c2ccccc2)CC1 (relative stereo),> 1000,2.07,50.2,,24.3
O=C(c1ccccc1)C1CCN([C@@H]2CCCC[C@H]2O)CC1,341,650,281,0.5,0.4
O=C(c1ccc(Br)cc1)C1CCN([C@@H]2CCCC[C@H]2O)CC1,30.1,51.4,15.9,0.6,0.3
Nc1cccc2c1C[C@@H](O)[C@H](N1CCC(C(=O)c3ccc(Br)s3)CC1)C2,121,29.4,483,4.1,16.4
O=C(C1CCN([C@@H]2Cc3ccccc3C[C@H]2O)CC1)N1CCN(Cc2ccccc2)CC1 (relative stereo),> 1000,2.08,118,,56.8
O=C(c1ccc(I)s1)C1CCN([C@@H]2CCCC[C@H]2O)CC1,48.9,560,9.39,0.1,0.02
O=C(C1CCN([C@@H]2Cc3ccccc3C[C@H]2O)CC1)N1CCC(Cc2ccccc2)CC1 (relative stereo),> 1000,2.4,19.9,,8.3
O=C(c1cccs1)C1CCN([C@@H]2CCCC[C@H]2O)CC1,,763,,,
Nc1cccc2c1C[C@@H](O)[C@H](N1CCC(C(=O)N3CCCCC3)CC1)C2,,447,,,
O=C(c1ccccc1)C1(c2ccccc2)CCN([C@@H]2CCCC[C@H]2O)CC1,,68.5,,,
O=C(c1ccc(I)s1)C1CCN([C@@H]2Cc3ccccc3C[C@H]2O)CC1 (relative stereo),344,0.66,194,522,294
O=C(c1ccc(Br)s1)C1CCN([C@@H]2Cc3ccccc3C[C@H]2O)CC1 (relative stereo),72,0.54,129,133,239
Nc1cccc2c1C[C@@H](N1CCC(C(=O)c3cccs3)CC1)[C@H](O)C2,> 1000,4.9,> 1000,,
O=C(C1CCN([C@@H]2Cc3ccccc3C[C@H]2O)CC1)N1CCCCC1 (relative stereo),> 1000,31,> 1000,,
